According to ChEMBL document CHEMBL3588772, “Synthesis, anti-mycobacterial activity and DNA sequence-selectivity of a library of biaryl-motifs containing polyamides” (Bioorg Med Chem, 2015):
≈ marks a conversion by molar mass, not a printed value.

The molecules below were run on Mycobacterium tuberculosis (assay: Antimycobacterial activity against Mycobacterium bovis BCG after 7 days). Conditions: variant bovis BCG, 168 h.
Type: functional
Method in brief: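 HT-SPOTi agar growth inhibition in 96-well format. Serially diluted DMSO solutions were mixed into Middlebrook 7H10 agar (kept at 55 °C) with 0.05% glycerol and 10% OADC. Controls were DMSO-only wells and isoniazid. Each well received 2×10³ CFU of culture (pre-grown rolling at 2 rpm or standing, 37 °C). Plates ran 7 days at 37 °C. MIC = lowest concentration with no visible growth.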

| Compound | MIC |
| --- | --- |
| CC(=O)Nc1cccc(-c2ccc(C(=O)Nc3cc(C(=O)Nc4cc(C(=O)NCCCN(C)C)n(C)c4)n(C)c3)o2)c1 | 125 µg/mL (≈ 218 µM) |
| CC(=O)Nc1ccc(-c2csc(C(=O)Nc3cc(C(=O)Nc4cc(C(=O)NCCCN(C)C)n(C)c4)n(C)c3)c2)cc1 | 125 µg/mL (≈ 212 µM) |
| CO[C@H]1/C=C/O[C@@]2(C)Oc3c(C)c(O)c4c(O)c(c(/C=N/N5CCN(C)CC5)c(O)c4c3C2=O)NC(=O)/C(C)=C\C=C\[C@H](C)[C@H](O)[C@@H](C)[C@@H](O)[C@@H](C)[C@H](OC(C)=O)[C@@H]1C [RIFAMPIN] | 0.05 µg/mL (≈ 0.0608 µM) |
| Cc1nc(-c2cnn(C)c2)sc1C(=O)Nc1cc(C(=O)Nc2cc(C(=O)NCCCN(C)C)n(C)c2)n(C)c1 | 62.5 µg/mL (≈ 113 µM) |
| CC(=O)Nc1ccc(-c2ccc(C(=O)Nc3cc(C(=O)Nc4cc(C(=O)NCCCN(C)C)n(C)c4)n(C)c3)o2)cc1 | 125 µg/mL (≈ 218 µM) |
| Cn1cc(NC(=O)c2cc(NC(=O)c3cc(NC=O)cn3C)cn2C)cc1C(=O)NCCC(=N)N [STALLIMYCIN] | 1.95 µg/mL (≈ 4.05 µM) |
| Cc1nc(-c2ccsc2)sc1C(=O)Nc1cc(C(=O)Nc2cc(C(=O)NCCCN(C)C)n(C)c2)n(C)c1 | 125 µg/mL (≈ 226 µM) |
| CC(=O)Nc1ccc(-c2cc(C(=O)Nc3cc(C(=O)Nc4cc(C(=O)NCCCN(C)C)n(C)c4)n(C)c3)n(C)c2)cc1 | 125 µg/mL (≈ 213 µM) |
| NNC(=O)c1ccncc1 [ISONIAZID] | 0.05 µg/mL (≈ 0.365 µM) |
